Measured values from ChEMBL document CHEMBL1806481, “Synthesis and anti-inflammatory activity of novel biscoumarin-chalcone hybrids” (Bioorg Med Chem Lett, 2011).
Calls of active or inactive are those of the source. The calls are words filed in the database; no cut-off is given here.

What was measured:
[1] = Antioxidant activity assessed as inhibition non-enzymatic reactants generated hydroxyl radical production at 200 ug/ml after 90 mins by spectrophotometry; format: functional
Method in brief: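 Hydroxyl radicals were generated non-enzymatically from deoxyribose (2.8 mM), FeSO4·7H2O (2 mM), sodium ascorbate (2.0 mM) and H2O2 (2.8 mM) in 50 mM KH2PO4 buffer, pH 7.4. Final volume was 2.5 mL, with or without test compound at 200 µg/mL. Mixtures were incubated at 37 °C for 90 min, MDA formed was measured, and mannitol was the standard. Values are mean SD of six.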

Rattus norvegicus [2] = assay: Toxicity in albino rat at 100 mg/kg, po by autopsy; format: organism-based; design: dose 100 mg/kg, route oral; conditions: in vivo
[3] = Antioxidant activity assessed as inhibition microsomal lipid peroxidation at 200 ug/ml by thiobarbituric acid test; format: functional; conditions: Microsome
Method in brief: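 Microsomal lipid peroxidation was measured with compound at 200 µg/mL and read as nmol MDA formed per mg protein. α-Tocopherol at 100 µg/mL was the standard. Values are mean SD of six.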

Rattus norvegicus [4] = assay: Antiinflammatory activity in albino rat assessed as inhibition of carrageenin-induced paw oedema at 100 mg/kg, po after 3 hrs by plethysmographic analysis relative to control; format: functional
Method in brief: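 Rats received 100 mg/kg po. Oedema was induced by subplantar injection of 0.1 ml of 1% carrageenin into one hind paw. Paw volume was measured plethysmographically immediately after the injection and at 3 h. The volume difference gave the oedema, and percent inhibition was calculated against the control group. Ibuprofen was the reference at an equivalent dose.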

[5] = Antioxidant activity assessed as inhibition of xanthine-xanthine oxidase generated superoxide anion radical production assessed as formazone formation at 200 ug/ml after 30 mins by spectrophotometric analysis; format: functional
Method in brief: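 Superoxide generation was run with and without compound at 200 µg/mL. Fractions were sonicated in phosphate buffer, and mixtures were incubated at 37 °C for 30 min. The reaction was stopped with glacial acetic acid, and formazone formed was measured spectrophotometrically. Allopurinol was the standard, and values are mean SD of six.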

[6] = Toxicity in albino rat assessed as survival at 100 mg/kg, po; format: organism-based; design: dose 100 mg/kg, route oral; conditions: in vivo, read-out: Activity
Method in brief: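 Albino rats were dosed orally in the carrageenin hind-paw oedema study. Survival was recorded, and animals were examined macroscopically and by autopsy.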

Rattus norvegicus [7] = assay: Toxicity in albino rat at 100 mg/kg, po by macroscopic analysis; conditions: in vivo
[8] = Antiinflammatory activity in whole blood assessed as inhibition of LPS-induced TNFalpha production at 400 ug/ml; format: functional
[9] = Antiinflammatory activity in whole blood assessed as inhibition of LPS-induced TNFalpha production at 200 ug/ml; format: functional
[10] = Antiinflammatory activity in whole blood assessed as inhibition of LPS-induced TNFalpha production; format: functional, tissue-based
[11] = Antioxidant activity assessed as inhibition microsomal lipid peroxidation at 100 ug/ml by thiobarbituric acid test; format: functional; conditions: Microsome
[12] = Antioxidant activity assessed as inhibition of xanthine-xanthine oxidase generated superoxide anion radical production assessed as formazone formation at 20 ug/ml after 30 mins by spectrophotometric analysis; format: functional
Method in brief: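 Reaction mixtures in phosphate buffer incubated at 37 °C for 30 min, then stopped with 0.5 mL glacial acetic acid. Superoxide quantified as formazone formed (nmol/min), read spectrophotometrically. Mean SD of six values.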

[13] = Antioxidant activity assessed as inhibition non-enzymatic reactants generated hydroxyl radical production at 100 ug/ml after 90 mins by spectrophotometry; format: functional

With CCOC(=O)c1cc2cc(/C=C/C(=O)c3cccs3)c3c(ccc4c(C)cc(=O)oc43)c2oc1=O the inhibition [1] was 26%, the Activity (Rattus norvegicus [2]) was “Non-toxic” and the inhibition [3] was 27%. It also gave an inhibition in vivo at 100 mg/kg (Rattus norvegicus [4]) of 8.77%, an inhibition [5] of 24% and a survival [6] of 80%. The Activity (Rattus norvegicus [7]) was “Non-toxic”.

CC(=O)c1cc2cc(/C=C/C(=O)c3ccc(C)cc3)c3c(ccc4c(C)cc(=O)oc43)c2oc1=O gave an inhibition at 400 µg/mL [8] of 47%, an inhibition at 200 µg/mL [9] of 33% and an inhibition in vivo at 100 mg/kg (Rattus norvegicus [4]) of 29%. For the same compound, the inhibition [10] was “Dose-dependent effect”.

In the case of COC(=O)c1cc2cc(/C=C/C(=O)c3cccs3)c3c(ccc4c(C)cc(=O)oc43)c2oc1=O, the Activity (Rattus norvegicus [2]) is reported as “Non-toxic”, the inhibition in vivo at 100 mg/kg (Rattus norvegicus [4]) is reported as 3.5% and the survival [6] is reported as 80%. For the same compound, the Activity (Rattus norvegicus [7]) was “Non-toxic”.

In the case of COC(=O)c1cc2cc(/C=C/C(=O)c3ccc(C)cc3)c3c(ccc4c(C)cc(=O)oc43)c2oc1=O, the inhibition (Rattus norvegicus [4]) is reported as “inactive”.

With Cc1c(C)c2c(c(C)c1O)CC[C@@](C)(CCC[C@H](C)CCC[C@H](C)CCCC(C)C)O2 the inhibition [11] was 41%.

CC(C)Cc1ccc(C(C)C(=O)O)cc1 (stereo unspecified) [IBUPROFEN] showed an inhibition in vivo at 100 mg/kg (Rattus norvegicus [4]) of 59.5%.

For CCOC(=O)c1cc2cc(/C=C/C(=O)c3ccc(C)cc3)c3c(ccc4c(C)cc(=O)oc43)c2oc1=O, the inhibition (Rattus norvegicus [4]) was “inactive”.

For CCOC(=O)c1cc2cc(/C=C/C(=O)c3ccco3)c3c(ccc4c(C)cc(=O)oc43)c2oc1=O, the inhibition [1] was 21%, the Activity (Rattus norvegicus [2]) was “Non-toxic” and the inhibition [3] was 24%. For the same compound, the inhibition in vivo at 100 mg/kg (Rattus norvegicus [4]) was 13%, the inhibition [5] was 30% and the survival [6] was 80%. The Activity (Rattus norvegicus [7]) was “Non-toxic”.

With Oc1ncnc2[nH]ncc12 the inhibition [12] was 42%.

CC(=O)c1cc2cc(/C=C/C(=O)c3ccco3)c3c(ccc4c(C)cc(=O)oc43)c2oc1=O gave an inhibition at 400 µg/mL [8] of 43%, an inhibition at 200 µg/mL [9] of 25% and an inhibition in vivo at 100 mg/kg (Rattus norvegicus [4]) of 26%. The inhibition [10] was “Dose-dependent effect”.

For COC(=O)c1cc2cc(/C=C/C(=O)c3ccco3)c3c(ccc4c(C)cc(=O)oc43)c2oc1=O, the inhibition (Rattus norvegicus [4]) was “inactive”.

For CCOC(=O)c1cc2cc(/C=C/C(=O)c3ccccc3)c3c(ccc4c(C)cc(=O)oc43)c2oc1=O, the inhibition (Rattus norvegicus [4]) was “inactive”.

With OC[C@@H](O)[C@@H](O)[C@H](O)[C@H](O)CO the inhibition [13] was 40%.

Work on COC(=O)c1cc2cc(/C=C/C(=O)c3ccccc3)c3c(ccc4c(C)cc(=O)oc43)c2oc1=O yielded an inhibition [1] of 27%, an inhibition at 400 µg/mL [8] of 21% and an inhibition at 200 µg/mL [9] of 4%. For the same compound, the inhibition [3] was 23%, the inhibition in vivo at 100 mg/kg (Rattus norvegicus [4]) was 33% and the inhibition [10] was “Dose-dependent effect”. The inhibition [5] was 29%.
